One may read the IC50 as the midpoint of a concentration-inhibition curve. Higher therefore signals lower potency.

Assay [1] relates to HepG2. Kind of assay: Hepatoprotective activity against APAP-induced toxicity in human HepG2 cells assessed as cell survival rate at 10 uM after 48 hrs by MTT assay relative to control. To be noted: HepG2, 48 h, read-out: Survival. The class given is functional. The method, boiled down:
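HepG2 cells were co-treated with compound (10 μM final) and acetaminophen (10 mM final per methods; results text cites 8 mM) for 48 h. Bicyclol served as positive control and DMSO as negative control. MTT (0.5 mg/mL) was added for 4 h at 37 °C, formazan dissolved in DMSO, and A570 read. Survival = mean OD treated / mean OD solvent control.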

Assay [2] deals with HepG2. As to the kind of experiment: Cytotoxicity against human HepG2 cells measured after 72 hrs by MTT assay. The note with it: HepG2, 72 h.
In the next assay the test system is MCF7. Kind of assay: Cytotoxicity against human MCF7 cells measured after 72 hrs by MTT assay. To be noted: MCF7, 72 h. A general note: Tetrazolium dyes change colour on reduction, which living cells bring about.
A further assay deals with HCT-116. As to the kind of experiment: Cytotoxicity against human HCT116 cells measured after 72 hrs by MTT assay. The note with it: HCT-116, 72 h.
For the next assay, the system named is A549. Kind of assay: Cytotoxicity against human A549 cells measured after 72 hrs by MTT assay. The note with it: A549, 72 h.
For another assay, the system named is BGC-823. As to the kind of experiment: Cytotoxicity against human BGC823 cells measured after 72 hrs by MTT assay. The note with it: BGC-823, 72 h.

Turning to `CC(C)[C@H]1CC[C@@H](CO)c2c(O)cc(C(=O)O)cc21`, the viability at 10 µM with HepG2 [1] is 33.2 to 41.6%.

Turning to `C=C1CC[C@H](C(C)C)[C@@H](/C=C(\CC(=O)O)C(=O)O)[C@@H]1O`, the viability at 10 µM in the assay on HepG2 [1] lay in the range of 33.2 to 41.6%.

For the molecule `C=C(C)[C@@]12O[C@@H]1[C@@]1(C)C(=CC2=O)CC[C@@H](O)[C@@H]1C`, the viability at 10 µM in the assay on HepG2 [1] fell in the range of 33.2 to 41.6%.

In the case of `CC(=O)O[C@H]1C(=O)[C@@]2(C)[C@H]([C@H](OC(=O)c3ccccc3)[C@]3(O)C[C@H](OC(=O)[C@H](O)[C@@H](NC(=O)c4ccccc4)c4ccccc4)C(C)=C1C3(C)C)[C@]1(OC(C)=O)CO[C@@H]1C[C@@H]2O` [PACLITAXEL], the IC50 came to 1.9 nM in the assay on HepG2 [2]; 0.2 nM in the assay on MCF7; 1.8 nM in the assay with HCT-116; 13.7 nM with A549; 0.4 nM in the assay on BGC-823.

Take `C=C(CC[C@@H](C)[C@H]1CC[C@H]2C3=CC(=O)[C@H]4[C@H](O)[C@@H](O)CC[C@]4(C)[C@H]3CC[C@]12C)C(C)COC` (stereo partly drawn): the IC50 was over 10000 nM in the assay with HepG2 [2]; 2600 nM in the assay with MCF7; over 10000 nM in the assay with HCT-116; over 10000 nM in the assay with A549; over 10000 nM with BGC-823. The viability at 10 µM with HepG2 [1] lay within 33.2 to 41.6%.

As to `CC(C)[C@H]1CC[C@H](C(=O)O)[C@H]2CCC(C(=O)O)=C[C@@H]21`, the viability at 10 µM in the assay with HepG2 [1] is 33.2 to 41.6%.

Consider `COC(=O)c1cc(OC)c2c(c1-c1c(CO)cc(OC)c3c1OCO3)OCO2` [BICYCLOL], for which the viability at 10 µM with HepG2 [1] came out at 31.9%.

`CC(=O)OC/C(=C\[C@@H]1[C@@H](C(C)C)CC[C@@]2(O)COC(=O)[C@@H]12)C(=O)O`: the viability at 10 µM with HepG2 [1] was 33.2 to 41.6%.

Regarding `CC(C)[C@H]1CC[C@H](CO)c2c(O)cc(C(=O)O)cc21`, the viability at 10 µM in the assay with HepG2 [1] fell in the range of 33.2 to 41.6%.

Values taken from ChEMBL document CHEMBL4316657, “Sesquiterpenes from an Endophytic Aspergillus flavus” (J Nat Prod, 2019).
